Experimental findings from ChEMBL document CHEMBL5149984, “Discovery of HN37 as a Potent and Chemically Stable Antiepileptic Drug Candidate” (J Med Chem, 2021) are described below.

Molecules are shown by their SMILES. Where only a bound is given, the exact number is not on record here.

The subject of data set [1] is Mus musculus. Description: Anticonvulsant activity in pentylenetetrazol induced Kunming mouse model of seizure at 30 mg/kg, po after 1 hr. In kind it is functional. Put shortly:
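sc-PTZ test in male KM mice. Compound suspended in 0.5% CMC-Na and given orally 1 h before PTZ (freshly dissolved in normal saline, 100 mg/kg). Protection against clonic seizures scored; ED50 by nonlinear regression.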

The nature of data set [2]: Neurotoxicity in Kunming mouse assessed as motor impairment rate at 300 mg/kg, po after 1 hr by rotarod test. In kind it is toxicity, organism-based. The conditions noted are these: in vivo. The procedure, abridged: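 Male KM mice dosed intragastrically with compound freshly suspended in 0.5% CMC-Na. Rotarod performance scored 1 h after dosing as the fraction of animals showing motor impairment. Fisher's exact test versus vehicle; TD50 from nonlinear dose−response fit.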

Data set [3] deals with Mus musculus. Description: Anticonvulsant activity in MES induced Kunming mouse model of seizure at 100 mg/kg, po. The class given is functional. The procedure, abridged: (§1)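 MES test in male KM mice. Compounds freshly suspended in 0.5% CMC-Na and given by gavage at 20 mL/kg; 160 V stimulus through ear clips. Protection scored as absence of hindlimb tonic extension; time course at 0.25, 0.5, 1 and 2 h, otherwise tested at 1 h. ED50 from dose−response by nonlinear regression; Fisher's exact test versus vehicle.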

In data set [4] the test system is Mus musculus. Description: Anticonvulsant activity in MES induced Kunming mouse model of seizure at 60 mg/kg, po. In kind it is functional. Put shortly:
as §1

Data set [5] deals with Potassium voltage-gated channel subfamily KQT member 5 (Homo sapiens) (UniProt Q9NR82). Description: Agonist activity at human KCNQ5 channel expressed in CHO cells assessed as shift of half voltage of maximal activation at 10 uM by patch clamp method. In kind it is cell-based. The conditions noted are these: filed as agonist. The procedure, abridged:
(§2)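 Whole-cell patch clamp at room temperature on CHO cells (DMEM/F12, 10% FBS) transiently co-transfected with EGFP and hKCNQ1, rKCNQ2, rKCNQ3 A278T, hKCNQ4 or hKCNQ5; KCNQ2/3 at 1:1 cDNA ratio. Pipette solution 145 mM KCl, 5 mM MgATP, pH 7.3; bath 140 mM NaCl, 5 mM KCl, pH 7.4, under perfusion. V1/2 from Boltzmann fits; I/I0 is current amplitude with versus without compound; n = 4−6.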

Data set [6] in a line: Metabolic stability in monkey liver microsomes assessed as half life. In kind it is ADME, Macaca mulatta, Microsome. The conditions noted are these: rhesus monkey.
Data set [7] has as its target T1, CYP3A4 (Homo sapiens, UniProt P08684). Kind of data set: Inhibition of human liver microsome CYP3A4 at 0.10 to 50 uM preincubated with NADPH for 0.5 hrs followed by substrate addition by LC-MS/MS method relative to control. The class given is ADME. The conditions noted are these: liver microsomes, dose 0.1-50 µM. The procedure, abridged: (§3)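 Human liver microsomes preincubated 0.5 h with 0.10−50 μM compound, with or without NADPH, then CYP-specific probe substrates added (CYP3A4 with midazolam 1′-hydroxylation and with testosterone 6β-hydroxylation). Metabolites quantified by LC−MS/MS; % activity remaining computed against no-compound control. IC50 fitted by Probit model; ratio = IC50(−NADPH)/IC50(+NADPH).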

The nature of data set [8]: AUC(0 to t) in Sprague-Dawley rat at 6 mg/kg, po measured upto 24 hrs by LC-MS/MS method. In kind it is ADME, organism-based. Details: dose 6 mg/kg, time < 24 hrs, route po. The conditions noted are these: in vivo. The procedure, abridged:
(§4)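 Male SD rats (180−220 g) dosed orally at 2, 6 or 20 mg/kg in escalating fashion, handled as in the mouse study: 12 h fast, acetonitrile extraction of plasma, LC−MS/MS quantification. AUC0−t by trapezoidal method to the last measurable concentration.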

Data set [9] addresses Potassium voltage-gated channel subfamily KQT member 2 (Rattus norvegicus) (UniProt O88943). Kind of data set: Agonist activity at rat KCNQ2 channel expressed in CHO cells assessed as amplitude change of outward current at 0.1 uM by patch clamp method. In kind it is cell-based. The conditions noted are these: filed as agonist. Put shortly: as §2
The nature of data set [10]: Metabolic stability in mouse liver microsomes assessed as intrinsic clearance. The class given is ADME, Microsome. The conditions noted are these: read-out: CLH.
Data set [11] in a line: Cmax in Sprague-Dawley rat at 2 mg/kg, po measured upto 24 hrs by LC-MS/MS method. In kind it is ADME, organism-based. Details: time < 24 hrs, dose 2 mg/kg, route po. The conditions noted are these: in vivo. The procedure, abridged: as §4
Data set [12] can be described thus: Oral bioavailability in Kunming mouse plasma at 5 mg/kg measured upto 24 hrs by LC-MS/MS method. In kind it is ADME, organism-based. The procedure, abridged:
(§5)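 Male KM mice (18−24 g) fasted 12 h before and 2 h after dosing, given 5 mg/kg orally in 5% DMSO/5% Tween 80/90% normal saline (n = 3 per time point). Aortic blood taken at 0.25–24 h and whole brain collected. Acetonitrile extraction with internal standard, then LC−MS/MS. Bioavailability calculated against the 2 mg/kg i.v. arm.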

Data set [13] has as its target T1, CYP3A4. Description: Ratio of IC50 for human liver microsome CYP3A4 using testosterone as substrate in absence of NADPH to IC50 for human liver microsome CYP3A4 using testosterone as substrate in presence of NADPH. The conditions noted are these: liver microsomes, probe testosterone, read-out: Ratio IC50. The procedure, abridged: as §3
The target of data set [14] is Potassium voltage-gated channel subfamily KQT member 2/member 3 (Rattus norvegicus) (UniProt O88943+O88944). Description: Agonist activity at rat KCNQ2/3 channel expressed in CHO cells assessed as shift of half voltage of maximal activation at 0.1 uM by patch clamp method. The conditions noted are these: filed as agonist. In kind it is cell-based. Put shortly: as §2

Data set [15] deals with Cytochrome P450 2C8 (Homo sapiens, UniProt P10632). Kind of data set: Time dependent inhibition of human liver microsome CYP2C8 preincubated for 0.5 hrs in absence of NADPH followed by substrate addition by LC-MS/MS method. In kind it is ADME, microsomes. Put shortly: (§6)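 Human liver microsomes preincubated 0.5 h with 0.10–50 μM test compound, with or without NADPH, then CYP-specific probe substrate added and incubation continued. Metabolite measured by LC-MS/MS; % activity remaining relative to no-compound control; IC50 fitted by Probit model. For CYP3A4, midazolam 1′-hydroxylation and testosterone 6β-hydroxylation were read separately.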
Sequence of Cytochrome P450 2C8 (P10632 whole entry): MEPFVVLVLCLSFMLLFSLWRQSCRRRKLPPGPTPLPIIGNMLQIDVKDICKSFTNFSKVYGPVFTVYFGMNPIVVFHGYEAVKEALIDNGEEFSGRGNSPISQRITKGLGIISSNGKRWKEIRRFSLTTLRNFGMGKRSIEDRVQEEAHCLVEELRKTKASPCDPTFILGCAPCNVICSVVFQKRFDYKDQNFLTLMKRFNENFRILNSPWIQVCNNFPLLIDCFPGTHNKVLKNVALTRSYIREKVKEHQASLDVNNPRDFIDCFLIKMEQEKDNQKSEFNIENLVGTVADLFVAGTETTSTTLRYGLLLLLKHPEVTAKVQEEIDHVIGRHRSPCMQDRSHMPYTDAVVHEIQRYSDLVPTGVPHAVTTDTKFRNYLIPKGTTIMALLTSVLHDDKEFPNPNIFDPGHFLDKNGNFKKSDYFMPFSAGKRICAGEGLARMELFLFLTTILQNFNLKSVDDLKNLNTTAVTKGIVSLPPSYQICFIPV

Data set [16] in a line: Half life in Sprague-Dawley rat at 6 mg/kg, po measured upto 24 hrs by LC-MS/MS method. In kind it is ADME, organism-based. The conditions noted are these: in vivo. Put shortly:
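Male SD rats (180−220 g) given single oral doses of 2, 6 and 20 mg/kg; handled as in the mouse PK study (fasted 12 h before and 2 h after dosing, 5% DMSO/5% Tween 80/90% saline formulation). In a separate 6 mg/kg p.o. set, blood and brain were sampled together. Plasma and brain levels by LC−MS/MS.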

The nature of data set [17]: Metabolic stability in human liver microsomes assessed as intrinsic clearance. The class given is ADME, Microsome. The conditions noted are these: read-out: CLH.
In data set [18] the target is CYP2C19 (Homo sapiens, UniProt P33261). Kind of data set: Ratio of IC50 for human liver microsome CYP2C19 in absence of NADPH to IC50 for human liver microsome CYP2C19 in presence of NADPH. The conditions noted are these: liver microsomes, read-out: Ratio IC50.
Sequence of CYP2C19 (P33261 whole entry): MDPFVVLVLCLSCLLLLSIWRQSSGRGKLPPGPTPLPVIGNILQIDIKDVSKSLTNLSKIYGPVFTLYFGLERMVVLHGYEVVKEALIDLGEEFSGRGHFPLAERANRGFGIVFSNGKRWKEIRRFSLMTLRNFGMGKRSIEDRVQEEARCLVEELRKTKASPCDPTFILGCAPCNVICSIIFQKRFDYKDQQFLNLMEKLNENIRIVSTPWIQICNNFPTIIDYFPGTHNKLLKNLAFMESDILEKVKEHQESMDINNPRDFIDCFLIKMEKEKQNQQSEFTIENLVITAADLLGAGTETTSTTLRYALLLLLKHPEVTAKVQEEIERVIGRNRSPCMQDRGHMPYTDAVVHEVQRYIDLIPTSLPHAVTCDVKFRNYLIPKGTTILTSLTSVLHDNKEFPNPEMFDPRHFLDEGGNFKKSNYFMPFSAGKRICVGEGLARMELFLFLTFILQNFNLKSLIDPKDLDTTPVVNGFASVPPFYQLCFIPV
The target in data set [19] is Cytochrome P450 3A4 (Homo sapiens, UniProt P08684). Kind of data set: Time dependent inhibition of human liver microsome CYP3A4 preincubated for 0.5 hrs in presence or absence of NADPH followed by testosterone addition by LC-MS/MS method. In kind it is ADME, microsomes. Put shortly:
as §6

The nature of data set [20]: Half life in Kunming mouse plasma at 5 mg/kg, po measured upto 24 hrs by LC-MS/MS method. The class given is ADME, organism-based. The procedure, abridged: as §5

T1 sequence (P08684 whole entry): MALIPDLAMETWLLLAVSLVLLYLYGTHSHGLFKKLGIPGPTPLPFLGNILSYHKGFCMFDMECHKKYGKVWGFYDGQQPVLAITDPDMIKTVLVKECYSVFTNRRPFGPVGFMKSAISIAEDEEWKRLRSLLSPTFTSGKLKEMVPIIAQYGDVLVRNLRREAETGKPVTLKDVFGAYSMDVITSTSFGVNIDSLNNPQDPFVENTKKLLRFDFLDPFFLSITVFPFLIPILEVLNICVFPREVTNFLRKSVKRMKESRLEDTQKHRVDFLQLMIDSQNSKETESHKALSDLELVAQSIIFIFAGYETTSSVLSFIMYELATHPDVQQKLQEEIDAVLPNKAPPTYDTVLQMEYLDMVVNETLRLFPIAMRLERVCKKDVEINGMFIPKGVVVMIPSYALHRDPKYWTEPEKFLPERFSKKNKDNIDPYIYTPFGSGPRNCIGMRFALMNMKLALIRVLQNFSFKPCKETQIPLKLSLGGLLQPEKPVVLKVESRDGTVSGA
Sequence of Potassium voltage-gated channel subfamily KQT member 5 (Homo sapiens) (Q9NR82 whole entry, the tested form may be a part): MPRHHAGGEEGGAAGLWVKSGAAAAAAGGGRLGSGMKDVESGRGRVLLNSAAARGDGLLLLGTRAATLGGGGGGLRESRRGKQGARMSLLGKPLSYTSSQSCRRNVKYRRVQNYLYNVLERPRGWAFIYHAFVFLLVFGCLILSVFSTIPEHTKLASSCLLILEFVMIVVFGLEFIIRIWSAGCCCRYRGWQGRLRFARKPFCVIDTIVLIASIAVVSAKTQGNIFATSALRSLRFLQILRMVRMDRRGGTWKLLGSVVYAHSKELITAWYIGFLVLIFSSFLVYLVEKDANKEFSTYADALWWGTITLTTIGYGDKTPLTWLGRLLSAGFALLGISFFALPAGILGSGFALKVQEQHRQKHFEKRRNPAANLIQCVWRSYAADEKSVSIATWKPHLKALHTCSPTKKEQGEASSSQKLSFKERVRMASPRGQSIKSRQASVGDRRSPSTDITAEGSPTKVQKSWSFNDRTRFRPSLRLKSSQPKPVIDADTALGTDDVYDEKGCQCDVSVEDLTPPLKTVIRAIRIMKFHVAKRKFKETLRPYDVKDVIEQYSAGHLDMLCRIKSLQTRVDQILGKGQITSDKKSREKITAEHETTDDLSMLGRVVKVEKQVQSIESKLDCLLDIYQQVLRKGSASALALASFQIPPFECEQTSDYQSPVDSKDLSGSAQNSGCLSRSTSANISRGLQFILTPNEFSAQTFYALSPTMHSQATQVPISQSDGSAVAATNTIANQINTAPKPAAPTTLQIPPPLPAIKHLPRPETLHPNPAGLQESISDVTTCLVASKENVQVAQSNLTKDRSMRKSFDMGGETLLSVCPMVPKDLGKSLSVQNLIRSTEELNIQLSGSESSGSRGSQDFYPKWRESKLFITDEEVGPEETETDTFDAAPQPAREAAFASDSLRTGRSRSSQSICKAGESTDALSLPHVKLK
Sequence of Cytochrome P450 3A4 (P08684 whole entry): as the sequence (P08684 whole entry) above
Sequence of Potassium voltage-gated channel subfamily KQT member 2 (Rattus norvegicus) (O88943 whole entry): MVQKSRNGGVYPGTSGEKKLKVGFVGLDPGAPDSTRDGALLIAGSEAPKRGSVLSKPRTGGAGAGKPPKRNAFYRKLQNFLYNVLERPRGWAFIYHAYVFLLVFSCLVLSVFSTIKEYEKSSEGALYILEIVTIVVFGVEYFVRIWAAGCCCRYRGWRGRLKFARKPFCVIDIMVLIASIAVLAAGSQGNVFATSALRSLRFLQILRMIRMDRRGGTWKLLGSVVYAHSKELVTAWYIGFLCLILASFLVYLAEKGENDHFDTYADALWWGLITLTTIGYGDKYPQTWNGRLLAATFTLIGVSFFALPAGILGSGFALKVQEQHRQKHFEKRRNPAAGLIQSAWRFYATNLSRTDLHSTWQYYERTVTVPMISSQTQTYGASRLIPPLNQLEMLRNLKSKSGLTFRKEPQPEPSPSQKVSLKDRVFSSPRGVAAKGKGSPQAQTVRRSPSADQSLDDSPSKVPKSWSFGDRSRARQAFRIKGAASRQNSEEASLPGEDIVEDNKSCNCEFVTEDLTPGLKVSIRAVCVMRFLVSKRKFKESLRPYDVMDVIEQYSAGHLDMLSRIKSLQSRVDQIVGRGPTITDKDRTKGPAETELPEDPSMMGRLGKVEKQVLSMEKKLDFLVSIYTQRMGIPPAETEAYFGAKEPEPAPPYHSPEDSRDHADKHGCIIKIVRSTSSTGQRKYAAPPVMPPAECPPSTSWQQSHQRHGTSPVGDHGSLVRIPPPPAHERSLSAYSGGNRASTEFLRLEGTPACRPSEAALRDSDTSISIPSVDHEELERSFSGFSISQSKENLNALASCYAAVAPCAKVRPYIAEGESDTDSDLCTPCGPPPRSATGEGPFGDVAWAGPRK

Consider `CCOC(=O)Nc1ccc(NCc2ccc(F)cc2)cc1N` [EZOGABINE], for which the Activity in data set [1] amounted to 50%; in data set [2] it was 100%; in data set [3] it was 87.5%; in data set [4] it was 62.5%; in [5] it was 0.09 mV.

As to `C#CCN(Cc1ccc(F)cc1)c1cc(C)c(NC(=O)OC)c(C)c1`, the half-life in data set [6] is 0.302 h; in data set [16], 2.36 h; in data set [20], 1.95 h. Further, the inhibition at 0.5 h, up to 50 µM in data set [7] was less than 25%. For the same compound, the AUC(0-t) at 24 h in [8] was 1130 ng·h/mL. The Activity in [9] is 3.4; in data set [14], -60.2 mV. Besides, the CLint scaled in [10] was determined as 438 mL/min/kg; in data set [17] it was 62.7 mL/min/kg. Besides, in data set [11], the Cmax came out at 88.2 ng/mL. For the same compound, in data set [12], the bioavailability is 24.2%. Besides, the IC50 shift in data set [13] and in data set [18] was less than 1.5 each time. The IC50 in data set [15] was 225 µM; in data set [19], greater than 50 µM.
